SMILES strings stand for the structures. The source made the active and inactive calls. No cut-off for these calls is given here.

The subject of the first assay is Cyanidioschyzon merolae. Kind of assay: Binding affinity to Cyanidioschyzon merolae ABCB1 assessed as Km.
Details: not given
An outline of the steps:
(§1)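 Purified wild-type CmABCB1 in β-DDM micelles; ATPase activity measured against rhodamine concentration with 5 mM ATP in 50 mM Tris–HCl (pH 7.5 at 37 °C), 150 mM NaCl, 0.05% (w/v) β-DDM, 37 °C, 30 min. Bell-shaped activity curve fitted to a modified Michaelis–Menten equation giving Km (stimulation) and Ki (substrate inhibition); means ± SD, n = 3.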
One may read the Km as the concentration of substrate that gives half-maximal velocity. Regarding `CN(C)c1cccc(COC(=O)c2ccccc2C2=c3cc4c(cc3Oc3cc5c(cc32)CCCN5)=NCCC4)c1`, the Km was found to be 0.52 µM.

Turning to `CCCC/N=c1/cc2oc3cc(NCCCC)c(C)cc3c(-c3ccccc3C(=O)OCCCC)c-2cc1C`, the Km was determined as 3.2 µM.

On to `COc1cccc(COC(=O)c2ccccc2C2=c3cc4c(cc3Oc3cc5c(cc32)CCCN5)=NCCC4)c1`, for which the Km was determined as 0.58 µM.

As to `COc1cc(COC(=O)c2ccccc2C2=c3cc4c(cc3Oc3cc5c(cc32)CCCN5)=NCCC4)cc(OC)c1`, the Km was 0.31 µM.

Take `COc1ccc(COC(=O)c2ccccc2C2=c3cc4c(cc3Oc3cc5c(cc32)CCCN5)=NCCC4)cc1`: the Michaelis-Menten constant (Km) stood at 0.73 µM.

On to `CCCCOC(=O)c1ccccc1C1=c2cc3c(cc2Oc2cc4c(cc21)CCCN4)=NCCC3`, for which the Km amounted to 1.7 µM.

For `O=C(OCc1ccccc1)c1ccccc1C1=c2cc3c(cc2Oc2cc4c(cc21)CCCN4)=NCCC3`, the Michaelis-Menten constant (Km) is 0.81 µM.

Regarding `O=C(OCc1ccc2ccccc2c1)c1ccccc1C1=c2cc3c(cc2Oc2cc4c(cc21)CCCN4)=NCCC3`, the Michaelis constant (Km) was determined as 0.77 µM.

Turning to `CCCCOC(=O)c1ccccc1-c1c2cc(C)c(=[N+]3CCCC3)cc-2oc2cc(N3CCCC3)c(C)cc12`, the Km came to 1.1 µM.

For `COc1ccccc1COC(=O)c1ccccc1C1=c2cc3c(cc2Oc2cc4c(cc21)CCCN4)=NCCC3`, the Michaelis-Menten constant (Km) was determined as 0.5 µM.

Take `O=C(OCc1cccc(C(F)(F)F)c1)c1ccccc1C1=c2cc3c(cc2Oc2cc4c(cc21)CCCN4)=NCCC3`: the Km turned out to be 0.44 µM.

For `O=C(OCc1cccc([N+](=O)[O-])c1)c1ccccc1C1=c2cc3c(cc2Oc2cc4c(cc21)CCCN4)=NCCC3`, the Km came out at 0.55 µM.

Regarding `CCCCOC(=O)c1ccccc1C1=c2cc3c4c(c2Oc2c1cc1c5c2CCCN5CCC1)CCC[N+]=4CCC3`, the Km was determined as 1.5 µM.

Take `CC/N=c1/cc2oc3cc(NCC)c(C)cc3c(-c3ccccc3C(=O)OCC)c-2cc1C`: the Km was 2.9 µM.

In the case of `Cc1cccc(COC(=O)c2ccccc2C2=c3cc4c(cc3Oc3cc5c(cc32)CCCN5)=NCCC4)c1`, the Km worked out at 0.56 µM.

As for `O=C(OCCc1ccccc1)c1ccccc1C1=c2cc3c(cc2Oc2cc4c(cc21)CCCN4)=NCCC3`, the Michaelis constant (Km) came out at 1.4 µM.

As for `COc1cccc(OC)c1COC(=O)c1ccccc1C1=c2cc3c(cc2Oc2cc4c(cc21)CCCN4)=NCCC3`, the Michaelis constant (Km) is 0.55 µM.

Consider `O=C(OCc1ccccc1C(F)(F)F)c1ccccc1C1=c2cc3c(cc2Oc2cc4c(cc21)CCCN4)=NCCC3`, for which the Km was determined as 3.9 µM.

`O=C(OCc1cc(C(F)(F)F)cc(C(F)(F)F)c1)c1ccccc1C1=c2cc3c(cc2Oc2cc4c(cc21)CCCN4)=NCCC3`: the Km came out at 2.3 µM.

As to `CCCCOC(=O)c1ccccc1-c1c2cc(C)/c(=N\CC)cc-2oc2cc(NCC)c(C)cc12`, the Km was found to be 4.6 µM.

Another assay relates to Cyanidioschyzon merolae. Kind of assay: Substrate activity at Cyanidioschyzon merolae ABCB1 4WY/M391W mutant assessed as tryptophan quenching ratio by measuring inner chamber entry by fluorescence based analysis.
Details: not given
In outline:
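Purified CmABCB1 4WY/M391W mutant (four of six native Trp removed, Trp introduced at 391), 13 μg/mL in 20 mM Tris–HCl (pH 7.5 at 25 °C), 150 mM NaCl, 0.05% (w/v) β-DDM, titrated with compound (0–1.0 μM) at 25 °C; excitation 290 nm, quenching ratio of emission at 340 nm.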
With `COc1cccc(OC)c1COC(=O)c1ccccc1C1=c2cc3c(cc2Oc2cc4c(cc21)CCCN4)=NCCC3`, the Activity is 30%.

Target in the next assay: not listed separately
Kind of assay: Inhibition of Cyanidioschyzon merolae ABCB1 ATPase activity assessed as inhibition constant by colorimetric analysis.
Details: not given
In outline:
as §1
A word on the Ki: it is a measure of affinity in units of concentration, obtained from inhibition or displacement. Turning to `CN(C)c1cccc(COC(=O)c2ccccc2C2=c3cc4c(cc3Oc3cc5c(cc32)CCCN5)=NCCC4)c1`, the Ki is 10 µM.

In the case of `CCCC/N=c1/cc2oc3cc(NCCCC)c(C)cc3c(-c3ccccc3C(=O)OCCCC)c-2cc1C`, the Ki came to 160 µM.

On to `COc1cccc(COC(=O)c2ccccc2C2=c3cc4c(cc3Oc3cc5c(cc32)CCCN5)=NCCC4)c1`, for which the inhibitory constant (Ki) worked out at 8.2 µM.

As to `COc1cc(COC(=O)c2ccccc2C2=c3cc4c(cc3Oc3cc5c(cc32)CCCN5)=NCCC4)cc(OC)c1`, the Ki amounted to 31 µM.

Consider `COc1ccc(COC(=O)c2ccccc2C2=c3cc4c(cc3Oc3cc5c(cc32)CCCN5)=NCCC4)cc1`, for which the Ki amounted to 9.1 µM.

Regarding `CCCCOC(=O)c1ccccc1C1=c2cc3c(cc2Oc2cc4c(cc21)CCCN4)=NCCC3`, the Ki turned out to be 14 µM.

Turning to `O=C(OCc1ccccc1)c1ccccc1C1=c2cc3c(cc2Oc2cc4c(cc21)CCCN4)=NCCC3`, the inhibition constant Ki is 8.9 µM.

Consider `O=C(OCc1ccc2ccccc2c1)c1ccccc1C1=c2cc3c(cc2Oc2cc4c(cc21)CCCN4)=NCCC3`, for which the Ki is 9.6 µM.

Regarding `CCCCOC(=O)c1ccccc1-c1c2cc(C)c(=[N+]3CCCC3)cc-2oc2cc(N3CCCC3)c(C)cc12`, the Ki is 110 µM.

For `COc1ccccc1COC(=O)c1ccccc1C1=c2cc3c(cc2Oc2cc4c(cc21)CCCN4)=NCCC3`, the inhibitory constant (Ki) turned out to be 8.2 µM.

Turning to `O=C(OCc1cccc(C(F)(F)F)c1)c1ccccc1C1=c2cc3c(cc2Oc2cc4c(cc21)CCCN4)=NCCC3`, the Ki is 18 µM.

`O=C(OCc1cccc([N+](=O)[O-])c1)c1ccccc1C1=c2cc3c(cc2Oc2cc4c(cc21)CCCN4)=NCCC3`: the inhibitory constant (Ki) was found to be 12 µM.

With `CCCCOC(=O)c1ccccc1C1=c2cc3c4c(c2Oc2c1cc1c5c2CCCN5CCC1)CCC[N+]=4CCC3`, the Ki worked out at 43 µM.

`CC/N=c1/cc2oc3cc(NCC)c(C)cc3c(-c3ccccc3C(=O)OCC)c-2cc1C`: the inhibition constant Ki is 690 µM.

Take `Cc1cccc(COC(=O)c2ccccc2C2=c3cc4c(cc3Oc3cc5c(cc32)CCCN5)=NCCC4)c1`: the Ki came out at 8.4 µM.

Take `O=C(OCCc1ccccc1)c1ccccc1C1=c2cc3c(cc2Oc2cc4c(cc21)CCCN4)=NCCC3`: the Ki was 8.1 µM.

As to `COc1cccc(OC)c1COC(=O)c1ccccc1C1=c2cc3c(cc2Oc2cc4c(cc21)CCCN4)=NCCC3`, the inhibition constant (Ki) turned out to be 5.8 µM.

For the molecule `O=C(OCc1ccccc1C(F)(F)F)c1ccccc1C1=c2cc3c(cc2Oc2cc4c(cc21)CCCN4)=NCCC3`, the inhibition constant (Ki) amounted to 1.2 µM.

Consider `O=C(OCc1cc(C(F)(F)F)cc(C(F)(F)F)c1)c1ccccc1C1=c2cc3c(cc2Oc2cc4c(cc21)CCCN4)=NCCC3`, for which the Ki turned out to be 6.3 µM.

For `CCCCOC(=O)c1ccccc1-c1c2cc(C)/c(=N\CC)cc-2oc2cc(NCC)c(C)cc12`, the Ki was 560 µM.

The subject of a further assay is Cyanidioschyzon merolae. The assay can be described thus: Potency index, ratio of test compound Ki to Rhodamine 6G Ki for inhibition of Cyanidioschyzon merolae ABCB1 ATPase activity assessed as inhibition constant by colorimetric analysis.
Details: not given
As for `COc1cccc(OC)c1COC(=O)c1ccccc1C1=c2cc3c(cc2Oc2cc4c(cc21)CCCN4)=NCCC3`, the Ratio Ki is 120.

The subject of the next assay is Saccharomyces cerevisiae. Kind of assay: Antimicrobial activity against Saccharomyces cerevisiae expressing AD1-8u- cells assessed as growth inhibition upto 30 uM incubated for 15 to 17 hrs. It counts as functional, organism-based. Particulars: time 15-17 hrs. An outline of the steps:
(§2)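 S. cerevisiae AD1-8u cells expressing wild-type CmABCB1, alongside mock-transfected AD1-8u cells, grown in YPD medium with a range of drug concentrations at 30 °C for 15–17 h; growth compared between strains; means ± SD, n = 3.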
For `CC/N=c1/cc2oc3cc(NCC)c(C)cc3c(-c3ccccc3C(=O)OCC)c-2cc1C`, the outcome was inactive.

A further assay has as its system Saccharomyces cerevisiae. The assay can be described thus: Antimicrobial activity against Saccharomyces cerevisiae expressing AD1-8u- cells assessed as growth inhibition at 1 uM incubated for 15 to 17 hrs. Format: functional, organism-based. Particulars: time 15-17 hrs. In outline:
as §2
For `CC/N=c1/cc2oc3cc(NCC)c(C)cc3c(-c3ccccc3C(=O)OCC)c-2cc1C`, the outcome was Active.

The test system of a further assay is Cyanidioschyzon merolae. The assay can be described thus: Potency index, ratio of test compound Km to Rhodamine 6G Km for binding affinity to Cyanidioschyzon merolae ABCB1 assessed as Km.
Details: not given
`COc1cccc(OC)c1COC(=O)c1ccccc1C1=c2cc3c(cc2Oc2cc4c(cc21)CCCN4)=NCCC3`: the Ratio worked out at 5.

The record behind these values is ChEMBL document CHEMBL5357076, “Structure-ATPase Activity Relationship of Rhodamine Derivatives as Potent Inhibitors of P-Glycoprotein CmABCB1” (ACS Med Chem Lett, 2024).
